Series [1] has as its target STE20/SPS1-related proline-alanine-rich protein kinase (Rattus norvegicus, UniProt O88506). In words: Inhibition of TAMRA-labelled WNK4 binding to recombinant rat C-terminal GST-fused SPAK (452 to 553 residues) expressed in Escherichia coli BL21 measured for 15 secs by FCS assay. An outline of the steps: (§1)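 GST-fused rat SPAK CCT (residues 452–553) expressed in E. coli BL21 with IPTG induction for 16 h at 28°C, then glutathione-affinity purified. TAMRA-labelled WNK4 RFQV peptide (2.7 nM final) incubated with 0.5 µM GST–SPAK-CCT in PBS with 0.05% Tween 20 and 1% DMSO for 30 min at 25°C. An AFQV-mutant peptide served as negative control. Binding read by FCS with 15 s acquisition, five measurements per sample, and IC50 calculated from the data.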

In series [2] the target is STE20/SPS1-related proline-alanine-rich protein kinase (Rattus norvegicus) (UniProt O88506). Kind of series: Inhibition of TAMRA-labelled WNK4 binding to recombinant rat C-terminal GST-fused SPAK (452 to 553 residues) expressed in Escherichia coli BL21 at > 10^-5 M measured for 15 secs by FCS assay. The essentials:
as §1

Series [3] has as its system HEK-293T. Kind of series: Cytotoxicity against HEK293T cells after 40 hrs by CCK8 assay. The series is classed as cell-based. The settings on record: Homo sapiens. On the technique in general: Formazan colour is commonly taken as a measure of viable cells.
In series [4] the test system is HEK-293T. In words: Cytotoxicity against HEK293T cells at 100 uM after 40 hrs by CCK8 assay. The series is classed as cell-based. The conditions noted are these: human.
Series [5] deals with Mus musculus. Kind of series: In-vivo inhibition of WNK signaling pathway in ip dosed C57BL/6 mouse assessed as reduction in phosphorylated NCC level after 90 mins by immunoblotting analysis. The class given is functional, organism-based. The essentials:
(§2)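 Male-unspecified C57BL/6 mice, 10 weeks old, given a single ip injection of 5, 10 or 20 mg/kg in 100 µL DMSO, with DMSO-alone controls. Kidneys taken 90 min later and homogenized in ice-cold 1% Triton X-100 buffer. Nuclear fraction removed, lysate denatured at 60°C for 20 min, and protein measured by Bradford. Total and phospho forms of SPAK, NCC (pSer71), NKCC1 (pThr206) and NKCC2 detected by quantitative immunoblotting.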
In general terms: In western blotting, separated proteins are transferred to a membrane and probed.

Series [6] concerns Mus musculus. In words: In-vivo inhibition of WNK signaling pathway in C57BL/6 mouse assessed as reduction in NKCC1 phosphorylation at 5 to 20 mg/kg, ip after 90 mins by immunoblotting analysis. The class given is functional, organism-based. An outline of the steps:
as §2

For series [7], the system named is Mus musculus. In words: In-vivo inhibition of WNK signaling pathway in C57BL/6 mouse assessed as reduction in NKCC2 phosphorylation at 5 to 20 mg/kg, ip after 90 mins by immunoblotting analysis. The class given is functional, organism-based. An outline of the steps:
as §2

By IC50 is commonly meant the midpoint of a concentration-inhibition curve.

The structures appear in SMILES notation. Active and inactive are the calls of the source. The calls are words filed in the database; no cut-off is given here.

Turning to `CCOc1ccc2nc3cc(NCc4ccccc4)ccc3c(N)c2c1`, the IC50 in series [1] was found to be 35.6 µM.

In the case of `CCOc1ccc2nc3cc(NC(=O)c4ccc(C#N)cc4)ccc3cc2c1`, the inhibition entry in series [2] was “inactive”. Turning to `CCOc1ccc2nc3cc(NC(=O)c4ccco4)ccc3c(N)c2c1`, in series [1], the concentration for half-maximal inhibition (IC50) was 8.2 µM. Same read-out and setting: next, `N#Cc1ccc(NC(=O)Nc2ccc3c(N)c4cc(O)ccc4nc3c2)cc1`: 2.6 µM. `CCOc1ccc2nc3cc(NC(=O)c4ccc(C#N)cc4)ccc3c(Oc3ccccc3)c2c1`: the inhibition entry in series [2] was “inactive”. Consider `CCOc1ccc2nc3cc(NCc4ccco4)ccc3c(N)c2c1`, for which the results for the 50% inhibitory concentration (IC50) in series [1] and in series [3] were 15.4 µM and 4.2 µM, respectively. Regarding `CCOc1ccc2nc3cc(NC(=O)c4ccc([N+](=O)[O-])cc4)ccc3c(N)c2c1`, in series [1], the 50% inhibitory concentration (IC50) was 20.9 µM. As to `CCOc1ccc2nc3cc(NC(=O)c4ccc5ccccc5c4)ccc3c(N)c2c1`, the IC50 in series [1] came out at 7.6 µM. With `COc1ccc2nc3cc(NC(=O)Nc4ccc(C#N)cc4)ccc3c(N)c2c1`, the IC50 in series [1] came to 4.8 µM. The Activity entry in series [4] is recorded as “Non-Toxic”. In addition, the inhibition result in series [5] was “Dose-dependent effect”. In addition, the inhibition entry in series [6] and in series [7] was “Active” each time.

As to `CCOc1ccc2nc3cc(NC(=O)c4ccc(C#N)cc4)ccc3c(N)c2c1`, the IC50 turned out to be 6.9 µM in series [1] and 25 µM in series [3]. Also, the inhibition entry in series [5] was “Dose-dependent effect”. Further, the inhibition entry in series [6] and in series [7] was “Active” in each case.

Turning to `CCOc1ccc2nc3cc(NCc4ccc(OC)cc4OC)ccc3c(N)c2c1`, the concentration for half-maximal inhibition (IC50) in series [1] is 21.1 µM. As to `CCOc1ccc2nc3cc(NC(=O)c4cccc(C#N)c4)ccc3c(N)c2c1`, the IC50 in series [1] was found to be 2.6 µM. On the same count and under the same terms, next, `CCOc1ccc2nc3cc(NC(=O)c4ccc(F)cc4)ccc3c(N)c2c1`: 36.9 µM. Still for that read-out and setting: the value for `CCOc1ccc2nc3cc(NC(=O)c4ccccc4)ccc3c(N)c2c1` was 28.2 µM. On the same count and under the same terms, the value for `CCOc1ccc2nc3cc(NC(=O)c4cc(C(F)(F)F)cc(C(F)(F)F)c4)ccc3c(N)c2c1` was > 100 µM; that for `CCOc1ccc2nc3cc(NCc4cccs4)ccc3c(N)c2c1` was 53.5 µM. `CCOc1ccc2nc3cc(NC(=O)c4ccc(Cl)cc4)ccc3c(N)c2c1`: the IC50 in series [1] stood at 49 µM. On the same count and under the same terms, the value for `CCOc1ccc2nc3cc(NC(=O)c4cccc([N+](=O)[O-])c4)ccc3c(N)c2c1` was 3.9 µM. For the compound `CCOc1ccc2nc3cc(NC(=O)c4ccc(C(=O)OC)cc4)ccc3c(N)c2c1`, the inhibition result in series [2] was “inactive”. Turning to `CCOc1ccc2nc3cc(NC(C)=O)ccc3c(N)c2c1`, in series [2], the inhibition result is “inactive”.

Source of the values: ChEMBL document CHEMBL4052652, “Development of WNK signaling inhibitors as a new class of antihypertensive drugs” (Bioorg Med Chem, 2017).
